We go through 2 compounds from article PMC4823011 (The American journal of clinical nutrition, 2014).

Where “and” joins values, the source holds several entries; their conditions need not be identical. Equal values may be shown once. Read-outs that look alike come from different tables or passages of the source.

For data set [1] the following is noted: model parameter; cited from earlier work.
The conditions of data set [2]: 684 nmol (320 μg) cecal infusion after bowel cleansing; cited from earlier work.
The format of data set [3] is in vivo, human. Summed up: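 Given after a ≥4-wk washout as an IV injection in 1.35 mL sterile saline (pH 7.0, 74 μg folate/mL). Blood was drawn from the opposite arm at 15 min, then every 30 min for 4 h. Plasma M+5/M+0 molar ratios were measured by LC-MS/MS. Amounts were converted to nmol/person from baseline microbiological plasma folate, blood volume and packed cell volume. Half-life came from a one-phase exponential fit to the descending plasma curve.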

The nature of data set [4]: Apparent absorption across the colon calculated with one-compartment model. The data set is classed as in vivo, human. Summed up: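 Enteric-coated caplet with about 12.6% coating mass gain. The absorbed mass was estimated from plasma labeled 5-methyltetrahydrofolate concentration using a three-equation, one-compartment model of small-intestinal folate absorption. Volume of distribution was taken as 387 mL/kg body weight. t_lag, the time plasma enrichment stayed at baseline, was set at 1 h. Plasma was sampled hourly after pyloric passage until 2000, then at 24 and 48 h.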

For data set [5] the following is noted: cited from earlier work.
Data set [6] is classed as in vivo, human. Conditions: caplet 855 nmol oral.
Where [7] appears, read: iv 214 nmol, individual subjects A-I.

For `Nc1nc2ncc(CNc3ccc(C(=O)N[C@@H](CCC(=O)O)C(=O)O)cc3)nc2c(=O)[nH]1` [folate], the “Apparent volume of distribution (V)” value in data set [1] is listed as 387 mL/kg body weight.
On to `Nc1nc2c(c(=O)[nH]1)N(C=O)C(CNc1ccc(C(=O)N[C@@H](CCC(=O)O)C(=O)O)cc1)CN2` (stereo partly drawn) [[^13C5]5-formyltetrahydrofolate, [glutamyl-^13C5]-[6S]-5-formyltetrahydrofolic acid], for which the “Rate of folate absorption after bolus infusion directly into the cecum” value in data set [2] is 0.6 ± 0.02 nmol/h. Further, the “5-formyltetrahydrofolate Cmax (labeled, plasma)” value in data set [3] (setting [7]) is 20.0 nmol and 10.2 nmol and 20.3 nmol and 7.1 nmol and 15.9 nmol and 14.1 nmol and 7.5 nmol and 10.9 nmol and 15.2 nmol; in data set [3] (iv 214 nmol, mean ± SEM, n = 9) it was 13.5 ± 1.6 nmol. In addition, the “5-methyltetrahydrofolate Cmax (labeled metabolite, plasma)” value in data set [3] (setting [7]) is 6.8 nmol and 6.6 nmol and 10.2 nmol and 3.1 nmol and 7.8 nmol and 10.0 nmol and 5.0 nmol and 6.0 nmol and 5.8 nmol. In data set [3] (plasma samples collected immediately after iv injection, mean ± SEM), the “Plasma enrichment with [13C5]5-formyltetrahydrofolate” value is 11.6 ± 1.5%. In data set [4] (caplet, one-compartment model, mean, excludes 2 subjects without plasma response), the “Apparent absorption across the colon of the 855-nmol dose” value was 46% and 46.2 ± 16.5%. In addition, the bioavailability in data set [4] (human, plasma, oral, 855 nmol) was 34.7 ± 14.3%. The “Apparent absorption in the small intestine” value in data set [5] (500-nmol orally administered test dose) is 38 ± 6% and 38%. The “Rate of folate absorption across the small intestine” value in data set [5] (oral bolus 421–569 nmol, estimated from published data) is reported as ~ 34 nmol/h. Further, in data set [6] (any subject), the “Detection of [13C5]5-formyltetrahydrofolate (parent) in plasma after caplet” value was “did not detect”. Also, the “Cmax of [13C5]5-methyltetrahydrofolate in plasma” value in data set [6] (individual subjects A-F) was 0.5 nmol and 2.0 nmol and 3.7 nmol and 4.0 nmol and 1.6 nmol.
